Experimental data from ChEMBL document CHEMBL3877330, “Synthesis and Antitumor Activity Evaluation of a Novel Combi-nitrosourea Prodrug: BGCNU” (ACS Med Chem Lett, 2017).

Columns and labels:
[1] = Cytotoxicity against AGT-positive human SF767 cells assessed as reduction in cell viability measured after 24 hrs by CCK8 assay; assay type: functional, cell-based; conditions: SF767, 24 h
[2] = Cytotoxicity against AGT-deficient human SF126 cells assessed as reduction in cell viability measured after 24 hrs by CCK8 assay; assay type: functional, cell-based; conditions: SF-126, 24 h
[3] = Potency index, ratio of ACNU IC50 in combination with O6-BG to test compound IC50 for AGT-positive human SF763 cells; assay type: functional
Outline: (§1)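 Survival curves were run in AGT-high human glioma SF763 cells. […] The index is the IC50 of the combination divided by the test compound's IC50.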

[4] = n-Octanol/water partition coefficient, log P of the compound at 2 mM by HPLC analysis; assay type: physicochemical
SF-126 [5] = experiment: Binding affinity to DNA in AGT-deficient human SF126 cells assessed as increase in dG-dC crosslinking incubated for 12 hrs by HPLC-ESI-MS/MS analysis; assay type: cell-based
Outline: (§2)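 Glioma cells exposed to drug at 0.1, 0.2, 0.4 and 0.6 mM. Genomic DNA then extracted and dG-dC interstrand cross-link levels quantified by HPLC-ESI-MS/MS. Triplicate determinations (n=3) per concentration.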

Bos taurus = species: Bos taurus; experiment: Binding affinity to calf thymus DNA assessed as increase in dG-dC crosslinking incubated for 12 hrs under dark condition by HPLC-ESI-MS/MS analysis
Outline: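 Calf thymus DNA treated directly with drug at 0.1, 0.2, 0.4 and 0.6 mM. dG-dC cross-link levels measured by HPLC-ESI-MS/MS.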

[6] = Potency index, ratio of BCNU IC50 to test compound IC50 for AGT-positive human SF763 cells; assay type: functional
Outline: (§3)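 Cell survival curves were run in human glioma cells, with SF763 high in AGT and SF126 lacking AGT. IC50 values came from the curves. The index is the IC50 of ACNU or BCNU alone divided by the test compound's IC50.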

[7] = Potency index, ratio of ACNU IC50 to test compound IC50 for AGT-positive human SF763 cells; assay type: functional; outline: as §3
[8] = Cytotoxicity against AGT-positive human SF763 cells assessed as reduction in cell viability measured after 24 hrs by CCK8 assay; assay type: functional, cell-based; conditions: SF763, 24 h
SF-126 [9] = experiment: Potency index, ratio of ACNU IC50 to test compound IC50 for AGT-deficient human SF126 cells; assay type: functional; outline: as §3
[10] = Potency index, ratio of BCNU IC50 in combination with O6-BG to test compound IC50 for AGT-positive human SF763 cells; assay type: functional; outline: as §1
[11] = target: T1, Methylated-DNA--protein-cysteine methyltransferase (Homo sapiens) (UniProt P16455); experiment: Inhibition of AGT in human SF763 cells assessed as increase in dG-dC crosslinking incubated for 12 hrs by HPLC-ESI-MS/MS analysis; assay type: cell-based; outline: as §2
T1 sequence (whole entry): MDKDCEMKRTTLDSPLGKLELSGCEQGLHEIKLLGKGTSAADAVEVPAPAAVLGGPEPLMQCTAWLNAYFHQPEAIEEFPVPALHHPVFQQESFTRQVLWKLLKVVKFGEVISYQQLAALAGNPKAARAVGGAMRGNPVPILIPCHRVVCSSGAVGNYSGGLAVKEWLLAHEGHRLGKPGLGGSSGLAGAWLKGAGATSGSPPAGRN

[12] = target: T1, Methylated-DNA--protein-cysteine methyltransferase (Homo sapiens); experiment: Inhibition of AGT in human SF767 cells assessed as increase in dG-dC crosslinking incubated for 12 hrs by HPLC-ESI-MS/MS analysis; assay type: cell-based; outline: as §2
[13] = Cytotoxicity against AGT-positive human SF763 cells assessed as reduction in cell viability pretreated with O6-BG for 2 hrs followed by addition of compound measured after 24 hrs by CCK8 assay; assay type: functional, cell-based
Outline: (§4)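 Nitrosourea combined with 20 µM O6-BG. Survival curves were generated for the glioma cells across a range of drug concentrations, and IC50 was read from those curves.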

[14] = Cytotoxicity against AGT-positive human SF767 cells assessed as reduction in cell viability pretreated with O6-BG for 2 hrs followed by addition of compound measured after 24 hrs by CCK8 assay; assay type: functional, cell-based; outline: as §4
[15] = Cytotoxicity against AGT-deficient human SF126 cells assessed as reduction in cell viability pretreated with O6-BG for 2 hrs followed by addition of compound measured after 24 hrs by CCK8 assay; assay type: functional, cell-based; conditions: SF-126; outline: as §4

Compound: Nc1nc(OCc2ccccc2)c2ncn(CCNC(=O)N(CCCl)N=O)c2n1
- IC50 [1]: 58 µM
- IC50 [2]: 52 µM
- Ratio IC50 [3]: 17
- logP at 2000 µM [4]: 1.81
- Activity (SF-126 [5]): Dose-dependent effect
- Activity (Bos taurus): Dose-dependent effect
- Ratio IC50 [6]: 5.8
- Ratio IC50 [7]: 27
- IC50 [8]: 60 µM
- Ratio IC50 (SF-126 [9]): 7 - 9
- Ratio IC50 [10]: 3.3
- inhibition [11]: Dose-dependent effect
- inhibition [12]: Dose-dependent effect

Compound: O=NN(CCCl)C(=O)NCCCl [CARMUSTINE]
- IC50 [1]: 130 µM
- IC50 [2]: 85 µM
- Activity (SF-126 [5]): Dose-dependent effect
- IC50 [13]: 200 µM
- Activity (Bos taurus): Dose-dependent effect
- IC50 [14]: 120 µM
- IC50 [8]: 350 µM
- IC50 [15]: 55 µM
- inhibition [11]: Dose-dependent effect
- inhibition [12]: Dose-dependent effect

Compound: Cc1ncc(CNC(=O)N(CCCl)N=O)c(N)n1 [NIMUSTINE]
- IC50 [1]: 570 µM
- IC50 [2]: 450 µM
- Activity (SF-126 [5]): Dose-dependent effect
- Activity (Bos taurus): Dose-dependent effect
- IC50 [14]: 400 µM
- IC50 [8]: 1600 µM
- IC50 [15]: 360 µM
- inhibition [11]: Dose-dependent effect
- inhibition [12]: Dose-dependent effect
